Measurements reported in ChEMBL document CHEMBL1143088, “Non-acidic pyrazole EP1 receptor antagonists with in vivo analgesic efficacy” (Bioorg Med Chem Lett, 2008).
pIC50, pKi: −log10 of the molar value.

Key:
Blood [1] = assay: Drug uptake in FCA-induced hypersensitivity rat blood at 10 mg/kg, po administered with NMP as vehicle; type: ADME, organism-based; design: dose 10 mg/kg, route oral; details: in vivo, read-out: Drug uptake
How it was run: (§1)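 CFA inflammatory pain rats dosed orally at 1, 3 and 10 mg/kg in 2% NMP, 2% miglyol, 2% solutol–Kleptose in water; samples taken 1 h post-dose. Blood levels mean of seven rats; brain level at 10 mg/kg only, mean of three rats.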

Blood [2] = assay: Drug uptake in FCA-induced hypersensitivity rat blood at 3 mg/kg, po administered with NMP as vehicle; details: in vivo
Cytochrome P450 1A2 = target: T1, Cytochrome P450 1A2 (Homo sapiens, UniProt P05177); assay: Inhibition of CYP1A2; type: ADME
T1 sequence (P05177 whole entry): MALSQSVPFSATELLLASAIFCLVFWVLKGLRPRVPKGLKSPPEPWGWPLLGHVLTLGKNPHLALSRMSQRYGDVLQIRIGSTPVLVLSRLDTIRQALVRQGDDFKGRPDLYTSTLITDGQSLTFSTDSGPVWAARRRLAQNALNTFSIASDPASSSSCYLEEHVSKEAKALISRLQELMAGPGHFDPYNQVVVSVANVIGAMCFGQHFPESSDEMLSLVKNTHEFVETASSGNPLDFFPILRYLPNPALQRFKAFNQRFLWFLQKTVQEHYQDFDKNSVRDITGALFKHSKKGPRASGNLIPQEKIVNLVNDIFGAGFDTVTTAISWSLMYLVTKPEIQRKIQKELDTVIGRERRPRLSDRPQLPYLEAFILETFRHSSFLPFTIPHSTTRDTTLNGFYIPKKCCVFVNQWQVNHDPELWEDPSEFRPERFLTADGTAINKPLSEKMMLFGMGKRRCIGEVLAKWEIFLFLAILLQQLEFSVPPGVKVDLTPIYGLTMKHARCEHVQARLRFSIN

[3] = target: T2, Prostaglandin E2 receptor EP3 subtype (Homo sapiens, UniProt P43115); assay: Antagonist activity at PGE2-EP3 receptor assessed as PGE2-induced intracellular calcium mobilization; type: functional, cell-based
T2 sequence (P43115 whole entry): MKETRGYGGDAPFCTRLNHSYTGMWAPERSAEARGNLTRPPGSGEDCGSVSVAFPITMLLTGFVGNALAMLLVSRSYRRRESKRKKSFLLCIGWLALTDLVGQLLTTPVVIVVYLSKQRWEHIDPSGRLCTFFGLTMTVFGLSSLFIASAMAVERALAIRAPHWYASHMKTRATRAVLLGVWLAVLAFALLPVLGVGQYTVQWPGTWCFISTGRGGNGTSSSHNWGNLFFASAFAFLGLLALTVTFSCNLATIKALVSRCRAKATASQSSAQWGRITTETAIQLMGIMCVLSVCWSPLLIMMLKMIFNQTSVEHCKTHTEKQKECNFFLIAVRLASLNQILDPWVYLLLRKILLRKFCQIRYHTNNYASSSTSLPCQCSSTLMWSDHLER

Rattus norvegicus [4] = assay: Reversal of FCA-induced hypersensitivity in orally dosed rat assessed as reduction in weight bearing administered with NMP as vehicle; type: functional; details: po
How it was run: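 Oral dosing in the rat CFA inflammatory pain model was at 1, 3 and 10 mg/kg. The vehicle was 2% NMP, 2% miglyol and 2% solutol–Kleptose in water. Weight bearing was assessed 1 h post-dose. Blood was sampled at 1 h (seven rats), and brain at 10 mg/kg (three rats). ED50 was given in mg/kg.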

Cytochrome P450 3A4 = Cytochrome P450 3A4 (Homo sapiens, UniProt P08684); assay: Inhibition of CYP3A4; type: ADME
Chain of Cytochrome P450 3A4 (P08684 whole entry): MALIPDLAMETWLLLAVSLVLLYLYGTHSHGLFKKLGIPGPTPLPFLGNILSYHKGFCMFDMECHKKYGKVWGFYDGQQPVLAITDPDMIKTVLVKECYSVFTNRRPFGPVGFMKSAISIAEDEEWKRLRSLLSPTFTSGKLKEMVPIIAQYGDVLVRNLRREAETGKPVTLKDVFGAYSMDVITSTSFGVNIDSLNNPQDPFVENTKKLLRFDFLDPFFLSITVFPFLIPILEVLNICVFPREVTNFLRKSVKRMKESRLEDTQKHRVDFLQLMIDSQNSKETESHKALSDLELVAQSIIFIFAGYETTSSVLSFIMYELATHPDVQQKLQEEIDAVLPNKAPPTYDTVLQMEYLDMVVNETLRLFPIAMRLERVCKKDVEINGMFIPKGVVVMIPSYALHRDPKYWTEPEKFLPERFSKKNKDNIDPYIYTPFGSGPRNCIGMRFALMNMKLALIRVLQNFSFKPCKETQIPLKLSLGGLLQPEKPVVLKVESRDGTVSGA

Blood [5] = assay: Drug uptake in FCA-induced hypersensitivity rat blood at 1 mg/kg, po administered with NMP as vehicle; type: ADME, organism-based; design: dose 1 mg/kg, route oral; details: in vivo, read-out: Drug uptake; how it was run: as §1
[6] = Ratio of drug level in brain to blood in FCA-induced hypersensitivity rat at 10 mg/kg, po administered with NMP as vehicle; type: ADME, organism-based; design: dose 10 mg/kg, route oral
How it was run: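 CFA inflammatory pain model in rats, oral dosing at 1, 3 and 10 mg/kg in 2% NMP, 2% miglyol and 2% solutol–Kleptose in water. Samples taken 1 h post-dose with the weight-bearing readout. Brain concentration measured at 10 mg/kg only; brain:blood ratio is the mean of three rats, with blood levels the mean of seven.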

Cytochrome P450 2C9 = Cytochrome P450 2C9 (Homo sapiens, UniProt P11712); assay: Inhibition of CYP2C9; type: ADME
Chain of Cytochrome P450 2C9 (P11712 whole entry): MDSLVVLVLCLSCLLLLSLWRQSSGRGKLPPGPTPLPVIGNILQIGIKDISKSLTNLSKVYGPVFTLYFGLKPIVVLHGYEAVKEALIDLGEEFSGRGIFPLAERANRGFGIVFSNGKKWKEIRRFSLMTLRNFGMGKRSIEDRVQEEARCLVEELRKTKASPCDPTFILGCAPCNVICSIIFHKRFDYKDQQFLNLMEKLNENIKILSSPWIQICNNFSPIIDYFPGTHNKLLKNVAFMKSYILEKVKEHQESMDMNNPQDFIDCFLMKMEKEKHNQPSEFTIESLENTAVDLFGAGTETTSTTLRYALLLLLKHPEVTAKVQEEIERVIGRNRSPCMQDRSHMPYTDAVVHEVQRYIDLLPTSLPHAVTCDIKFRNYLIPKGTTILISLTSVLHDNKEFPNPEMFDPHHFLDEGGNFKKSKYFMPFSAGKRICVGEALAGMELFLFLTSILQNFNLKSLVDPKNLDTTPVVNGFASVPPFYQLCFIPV

Cytochrome P450 2C19 = Cytochrome P450 2C19 (Homo sapiens, UniProt P33261); assay: Inhibition of CYP2C19; type: ADME
Chain of Cytochrome P450 2C19 (P33261 whole entry): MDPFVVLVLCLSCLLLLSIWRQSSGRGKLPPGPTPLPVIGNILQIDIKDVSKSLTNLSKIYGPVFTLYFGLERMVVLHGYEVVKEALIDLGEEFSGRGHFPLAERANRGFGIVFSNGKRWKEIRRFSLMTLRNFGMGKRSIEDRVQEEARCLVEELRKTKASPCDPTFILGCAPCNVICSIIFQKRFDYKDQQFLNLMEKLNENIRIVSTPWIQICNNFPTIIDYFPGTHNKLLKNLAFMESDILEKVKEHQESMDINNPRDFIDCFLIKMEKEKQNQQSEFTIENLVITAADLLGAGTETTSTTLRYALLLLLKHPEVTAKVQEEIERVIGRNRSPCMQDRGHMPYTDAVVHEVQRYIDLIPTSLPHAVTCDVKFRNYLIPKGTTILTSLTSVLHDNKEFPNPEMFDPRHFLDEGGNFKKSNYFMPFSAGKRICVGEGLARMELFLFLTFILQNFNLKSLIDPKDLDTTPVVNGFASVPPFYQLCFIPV

[7] = target: T3, Prostaglandin E2 receptor EP1 subtype (Homo sapiens, UniProt P34995); assay: Displacement of [3H]PGE2 from human PGE2-EP1 receptor expressed in CHO-K1 cells; type: cell-based
T3 sequence (P34995 whole entry): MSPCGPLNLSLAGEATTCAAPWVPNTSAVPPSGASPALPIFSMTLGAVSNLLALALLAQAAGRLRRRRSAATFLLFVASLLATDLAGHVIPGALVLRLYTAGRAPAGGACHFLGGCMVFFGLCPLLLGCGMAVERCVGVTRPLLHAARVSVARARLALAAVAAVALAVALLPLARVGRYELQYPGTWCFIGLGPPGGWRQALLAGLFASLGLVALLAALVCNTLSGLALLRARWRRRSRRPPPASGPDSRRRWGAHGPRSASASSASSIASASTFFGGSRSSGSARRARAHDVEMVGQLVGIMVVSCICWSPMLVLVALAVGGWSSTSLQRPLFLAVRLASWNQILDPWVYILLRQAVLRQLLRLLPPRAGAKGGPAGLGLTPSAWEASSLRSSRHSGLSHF

[8] = Distribution coefficient, logD at pH 7.4; type: physicochemical; details: octanol/water
How it was run: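 Distribution coefficient between n-octanol and water buffered to pH 7.4; log10 of ratio of equilibrium concentrations of all species.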

[9] = target: T3, Prostaglandin E2 receptor EP1 subtype; assay: Antagonist activity at PGE2-EP1 receptor assessed as PGE2-induced response by schild analysis; type: functional; details: read-out: pA2 (converted)
Cytochrome P450 2D6 = Cytochrome P450 2D6 (Homo sapiens, UniProt P10635); assay: Inhibition of CYP2D6; type: ADME
Chain of Cytochrome P450 2D6 (P10635 whole entry): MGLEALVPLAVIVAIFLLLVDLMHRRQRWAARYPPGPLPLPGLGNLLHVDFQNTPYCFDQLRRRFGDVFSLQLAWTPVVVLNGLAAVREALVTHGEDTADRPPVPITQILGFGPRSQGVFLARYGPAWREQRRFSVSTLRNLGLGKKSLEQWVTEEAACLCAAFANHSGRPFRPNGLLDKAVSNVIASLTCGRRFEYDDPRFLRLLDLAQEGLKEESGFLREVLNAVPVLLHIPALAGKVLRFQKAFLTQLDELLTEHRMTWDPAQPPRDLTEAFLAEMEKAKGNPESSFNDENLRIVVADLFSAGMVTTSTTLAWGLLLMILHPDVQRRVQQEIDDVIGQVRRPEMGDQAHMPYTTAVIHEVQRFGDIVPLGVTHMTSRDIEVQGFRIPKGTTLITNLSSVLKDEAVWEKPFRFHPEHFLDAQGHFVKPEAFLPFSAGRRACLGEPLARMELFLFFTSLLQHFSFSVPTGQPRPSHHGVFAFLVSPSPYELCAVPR

[10] = target: T3, Prostaglandin E2 receptor EP1 subtype; assay: Antagonist activity at PGE2-EP1 receptor assessed as PGE2-induced intracellular calcium mobilization; type: functional, cell-based
Brain = assay: Drug uptake in FCA-induced hypersensitivity rat brain at 10 mg/kg, po administered with NMP as vehicle; type: ADME, organism-based; design: dose 10 mg/kg, route oral; details: read-out: Drug uptake, in vivo; how it was run: as §1
[11] = Ratio of drug level in brain to blood in FCA-induced hypersensitivity rat at 10 mg/kg, po administered with DMSO and PEG400 as vehicle; type: ADME, organism-based; design: dose 10 mg/kg, route oral
How it was run: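 Rats with CFA-induced inflammatory pain dosed orally at 1, 3, 10 (and 30) mg/kg in 1% DMSO, 66% PEG400, 33% water. Blood and brain sampled 1 h post-dose, alongside the weight-bearing readout. Brain:blood ratio taken from the 10 mg/kg group, mean of seven rats.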

Rattus norvegicus [12] = assay: Reversal of FCA-induced hypersensitivity in orally dosed rat assessed as reduction in weight bearing administered with DMSO and PEG400 as vehicle; type: functional; details: po
How it was run: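 Rats with CFA-induced inflammatory pain were dosed orally at 1, 3 and 10 mg/kg or 1, 3, 10 and 30 mg/kg. The vehicle was 1% DMSO, 66% PEG400 and 33% water. Weight bearing was read 1 h post-dose and samples were taken then. Brain:blood ratio was measured in the 10 mg/kg group (n=7). ED50 was derived in mg/kg.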

SMILES: Cc1cc(NC(=O)OC(C)C)nn1Cc1cc(Cl)ccc1OCc1ccccc1
- concentration (Blood [1]): 1400 nM
- concentration (Blood [2]): 749 nM
- pIC50 (Cytochrome P450 1A2): 5.11
- pKi [3]: < 5.00
- ED50 (Rattus norvegicus [4]): 4.6 mg/kg
- pIC50 (Cytochrome P450 3A4): < 4.09
- concentration (Blood [5]): 153 nM
- Kp [6]: 2.2
- pIC50 (Cytochrome P450 2C9): 4.77
- pIC50 (Cytochrome P450 2C19): < 4.00
- pIC50 [7]: 7.50
- logD [8]: > 3.7
- Kb [9]: 0.00794 µM
- pIC50 (Cytochrome P450 2D6): < 4.00
- pKi [10]: 7.30
- concentration (Brain): 3330 nM
- Kp [11]: 1.73
- ED50 (Rattus norvegicus [12]): 1.89 mg/kg
